Laboratory results: ChEMBL document CHEMBL1255417, “Correlation between in vitro activity of posaconazole and in vivo efficacy against Rhizopus oryzae infection in mice” (Antimicrob Agents Chemother, 2010)
Values after ≈ are worked out from the molar mass of the structure shown. Active and inactive are the calls of the source. The rule behind the calls is not given here.

What was measured:
Rhizopus arrhizus [1] = assay: Antifungal activity against drug-susceptible Rhizopus oryzae UTHSC 412-546 after 24 to 48 hrs; assay type: functional
Rhizopus arrhizus [2] = assay: Antifungal activity against drug-susceptible Rhizopus oryzae UTHSC 05-2447 after 24 to 48 hrs; assay type: functional
Summary of the method: (§1)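 Minimum fungicidal concentration: 20 µl from each microdilution well showing complete inhibition (optically clear) plated on potato dextrose agar, incubated 35°C for 24 to 48 h; MFC taken as lowest drug concentration giving no growth.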

Rhizopus arrhizus [3] = assay: Antifungal activity against drug-susceptible Rhizopus oryzae UTHSC 06-4152 by broth microdilution method; assay type: functional
Summary of the method: (§2)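 Posaconazole MIC in ug/ml, determined by broth microdilution following the CLSI guidelines for moulds (M38-A2).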

Rhizopus arrhizus [4] = assay: Antifungal activity against drug-susceptible Rhizopus oryzae UTHSC 03-228 by broth microdilution method; assay type: functional
Summary of the method: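 Broth microdilution MIC in µg/ml, run per the CLSI (formerly NCCLS) guideline for filamentous fungi, M38-A2.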

Rhizopus arrhizus [5] = assay: Antifungal activity against drug-intermediate Rhizopus oryzae UTHSC 03-3165 at 5 ug by disk diffusion assay; assay type: functional; details: read-out: DIZ
Summary of the method: (§3)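 Neo-Sensitabs tablet diffusion on Mueller-Hinton agar, following the guidelines for molds. Tablets were 9 mm in diameter and held 5 µg of drug. The read-out was inhibition zone diameter in mm.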

Rhizopus arrhizus [6] = assay: Antifungal activity against drug-intermediate Rhizopus oryzae UTHSC 07-365 infected in OF1 mouse assessed as increase in mouse survival at 20-30 mg/kg, po bid treated 24 hrs after fungal infection; assay type: functional, organism-based
Summary of the method: (§4)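 Survival model in male OF1 mice, 30 g. Mice were immunosuppressed 1 day before infection with cyclophosphamide 200 mg/kg i.p. plus 5-fluorouracil 150 mg/kg i.v., then infected i.v. via lateral tail vein with 2 × 10^4 CFU in 0.2 ml saline. Oral gavage at 10, 20 or 30 mg/kg BID began 24 h post-challenge for 7 days. Ceftazidime 5 mg/day s.c. was given days 1–7. Groups of 10 were checked daily for 20 days; untreated controls.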

Rhizopus arrhizus [7] = assay: Antifungal activity against drug-intermediate Rhizopus oryzae UTHSC 05-3032 infected in OF1 mouse assessed as reduction in brain fungal load at 10-30 mg/kg, po bid treated 24 hrs after fungal infection; assay type: functional, organism-based
Summary of the method: (§5)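 Tissue burden in immunosuppressed male OF1 mice, using cyclophosphamide 200 mg/kg i.p. plus 5-fluorouracil 150 mg/kg i.v. on day −1. Mice received 2 × 10^4 CFU i.v. by tail vein, then oral gavage at 10, 20 or 30 mg/kg BID from 24 h post-challenge, with ceftazidime cover; untreated controls. Groups of 10 were killed on day 4. Kidneys and brains were homogenized in 2 ml saline, serially diluted 10-fold, plated on PDA and counted after 24 h at 35°C.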

Rhizopus arrhizus [8] = assay: Antifungal activity against drug-susceptible Rhizopus oryzae UTHSC 05-2975 by broth microdilution method; assay type: functional; summary of the method: as §2
Rhizopus arrhizus [9] = assay: Antifungal activity against drug-susceptible Rhizopus oryzae UTHSC 06-1301 after 24 to 48 hrs; assay type: functional
Summary of the method: (§6)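 Minimum fungicidal concentration taken from the broth microdilution plates. From each well with complete inhibition (optically clear), 20 ul is plated on potato dextrose agar. Plates are incubated at 35°C for 24 to 48 h. The MFC is the lowest drug concentration giving no growth.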

Rhizopus arrhizus [10] = assay: Antifungal activity against drug-susceptible Rhizopus oryzae UTHSC 06-434 after 24 to 48 hrs; assay type: functional; summary of the method: as §6
Rhizopus arrhizus [11] = assay: Antifungal activity against drug-susceptible Rhizopus oryzae UTHSC 02-2882 at 5 ug by disk diffusion assay; assay type: functional; details: read-out: DIZ; summary of the method: as §3
Rhizopus arrhizus [12] = assay: Antifungal activity against drug-susceptible Rhizopus oryzae UTHSC 06-2457 by broth microdilution method; assay type: functional; summary of the method: as §2
Rhizopus arrhizus [13] = assay: Antifungal activity against drug-susceptible Rhizopus oryzae UTHSC 04-278 after 24 to 48 hrs; assay type: functional; summary of the method: as §1
Rhizopus arrhizus [14] = assay: Antifungal activity against drug-intermediate Rhizopus oryzae UTHSC 04-3109 infected in OF1 mouse assessed as reduction in kidney fungal load at 10-30 mg/kg, po bid treated 24 hrs after fungal infection; assay type: functional, organism-based; summary of the method: as §5
Rhizopus arrhizus [15] = assay: Antifungal activity against drug-susceptible Rhizopus oryzae UTHSC 06-4336 by broth microdilution method; assay type: functional; summary of the method: as §2
Rhizopus arrhizus [16] = assay: Antifungal activity against drug-susceptible Rhizopus oryzae UTHSC 06-1351 by broth microdilution method; assay type: functional; summary of the method: as §2
Rhizopus arrhizus [17] = assay: Antifungal activity against drug-susceptible Rhizopus oryzae UTHSC 06-4035 after 24 to 48 hrs; assay type: functional; summary of the method: as §6
Rhizopus arrhizus [18] = assay: Antifungal activity against drug-susceptible Rhizopus oryzae UTHSC 04-278 at 5 ug by disk diffusion assay; assay type: functional; details: read-out: DIZ
Summary of the method: (§7)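 Neo-Sensitabs tablet diffusion on Mueller-Hinton agar, following guidelines for molds; 9 mm tablets containing 5 µg posaconazole; inhibition zone diameter measured in mm; zone breakpoints applied at 24 h.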

Rhizopus arrhizus [19] = assay: Antifungal activity against drug-susceptible Rhizopus oryzae UTHSC 03-51 infected in OF1 mouse assessed as increase in mouse survival at 20-30 mg/kg, po bid treated 24 hrs after fungal infection; assay type: functional, organism-based
Summary of the method: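 Male OF1 mice (30 g) immunosuppressed 1 day before infection with cyclophosphamide 200 mg/kg i.p. plus 5-fluorouracil 150 mg/kg i.v.; challenged i.v. via tail vein with 2 × 10^4 CFU; oral gavage twice daily for 7 days from 24 h post-challenge; ceftazidime 5 mg/day s.c. days 1–7; untreated controls; 10 mice/group; survival checked daily to day 20.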

Rhizopus arrhizus [20] = assay: Antifungal activity against drug-susceptible Rhizopus oryzae UTHSC 04-1241 at 5 ug by disk diffusion assay; assay type: functional; details: read-out: DIZ; summary of the method: as §7
Rhizopus arrhizus [21] = assay: Antifungal activity against drug-intermediate Rhizopus oryzae infected in OF1 mouse assessed as mouse survival at 30 mg/kg, po bid treated 24 hrs after fungal infection; assay type: functional; summary of the method: as §4
Rhizopus arrhizus [22] = assay: Antifungal activity against drug-susceptible Rhizopus oryzae UTHSC 06-4133 by broth microdilution method; assay type: functional; summary of the method: as §2
Rhizopus arrhizus [23] = assay: Antifungal activity against drug-susceptible Rhizopus oryzae UTHSC 03-1826 at 5 ug by disk diffusion assay; assay type: functional; details: read-out: DIZ; summary of the method: as §3
Rhizopus arrhizus [24] = assay: Antifungal activity against drug-susceptible Rhizopus oryzae UTHSC 05-2975 after 24 to 48 hrs; assay type: functional; summary of the method: as §1
Rhizopus arrhizus [25] = assay: Antifungal activity against drug-susceptible Rhizopus oryzae UTHSC 04-443 at 5 ug by disk diffusion assay; assay type: functional; details: read-out: DIZ; summary of the method: as §7
Rhizopus arrhizus [26] = assay: Antifungal activity against drug-susceptible Rhizopus oryzae UTHSC 06-329 at 5 ug by disk diffusion assay; assay type: functional; details: read-out: DIZ
Summary of the method: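 Neo-Sensitabs tablet diffusion on Mueller-Hinton agar, run per the mould guidelines. Tablets are 9 mm in diameter and carry 5 ug posaconazole. The read-out is the inhibition zone diameter in mm.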

Rhizopus arrhizus [27] = assay: Antifungal activity against drug-susceptible Rhizopus oryzae UTHSC 04-278 by broth microdilution method; assay type: functional
Summary of the method: (§8)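 CLSI broth microdilution for filamentous fungi (M38-A2); MIC recorded in µg/ml against clinical isolates; breakpoints applied at 24 h.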

Rhizopus arrhizus [28] = assay: Antifungal activity against drug-susceptible Rhizopus oryzae UTHSC 05-3111 by broth microdilution method; assay type: functional; summary of the method: as §2
Rhizopus arrhizus [29] = assay: Antifungal activity against drug-susceptible Rhizopus oryzae UTHSC 04-1613 after 24 to 48 hrs; assay type: functional; summary of the method: as §1
Rhizopus arrhizus [30] = assay: Antifungal activity against drug-intermediate Rhizopus oryzae UTHSC 05-3032 after 24 to 48 hrs; assay type: functional
Rhizopus arrhizus [31] = assay: Antifungal activity against drug-susceptible Rhizopus oryzae UTHSC 06-4336 after 24 to 48 hrs; assay type: functional; summary of the method: as §6
Rhizopus arrhizus [32] = assay: Antifungal activity against drug-susceptible Rhizopus oryzae UTHSC 05-2447 by broth microdilution method; assay type: functional; summary of the method: as §8

CC[C@@H]([C@H](C)O)n1ncn(-c2ccc(N3CCN(c4ccc(OC[C@@H]5CO[C@@](Cn6cncn6)(c6ccc(F)cc6F)C5)cc4)CC3)cc2)c1=O [POSACONAZOLE]
MFC (Rhizopus arrhizus [1]): 8 µg/mL (≈ 11.4 µM) | MFC (Rhizopus arrhizus [2]): 1 µg/mL (≈ 1.43 µM) | MIC (Rhizopus arrhizus [3]): 0.25 µg/mL (≈ 0.357 µM) | MIC (Rhizopus arrhizus [4]): 0.25 µg/mL (≈ 0.357 µM) | zone of inhibition at 5 µg/disc (Rhizopus arrhizus [5]): 16 mm | Activity (Rhizopus arrhizus [6]): Active | Activity (Rhizopus arrhizus [7]): inactive | MIC (Rhizopus arrhizus [8]): 1 µg/mL (≈ 1.43 µM) | MFC (Rhizopus arrhizus [9]): 1 µg/mL (≈ 1.43 µM) | MFC (Rhizopus arrhizus [10]): 1 µg/mL (≈ 1.43 µM) | zone of inhibition at 5 µg/disc (Rhizopus arrhizus [11]): 22 mm | MIC (Rhizopus arrhizus [12]): 1 µg/mL (≈ 1.43 µM) | MFC (Rhizopus arrhizus [13]): > 16 µg/mL | Activity (Rhizopus arrhizus [14]): Active | MIC (Rhizopus arrhizus [15]): 0.5 µg/mL (≈ 0.713 µM) | MIC (Rhizopus arrhizus [16]): 0.25 µg/mL (≈ 0.357 µM) | MFC (Rhizopus arrhizus [17]): 0.5 µg/mL (≈ 0.713 µM) | zone of inhibition at 5 µg/disc (Rhizopus arrhizus [18]): 18 mm | Activity (Rhizopus arrhizus [19]): Active | zone of inhibition at 5 µg/disc (Rhizopus arrhizus [20]): 22 mm | Activity (Rhizopus arrhizus [21]): 10% | MIC (Rhizopus arrhizus [22]): 0.5 µg/mL (≈ 0.713 µM) | zone of inhibition at 5 µg/disc (Rhizopus arrhizus [23]): 18 mm | MFC (Rhizopus arrhizus [24]): 2 µg/mL (≈ 2.85 µM) | zone of inhibition at 5 µg/disc (Rhizopus arrhizus [25]): 22 mm | zone of inhibition at 5 µg/disc (Rhizopus arrhizus [26]): 20 mm | MIC (Rhizopus arrhizus [27]): 1 µg/mL (≈ 1.43 µM) | MIC (Rhizopus arrhizus [28]): 0.25 µg/mL (≈ 0.357 µM) | MFC (Rhizopus arrhizus [29]): 0.5 µg/mL (≈ 0.713 µM) | MFC (Rhizopus arrhizus [30]): > 16 µg/mL | MFC (Rhizopus arrhizus [31]): 1 µg/mL (≈ 1.43 µM) | MIC (Rhizopus arrhizus [32]): 1 µg/mL (≈ 1.43 µM)
